Screening data: PubChem BioAssay, Sanford-Burnham Center for Chemical Genomics
APJ antagonist: antagonists of human APJ apelin receptor; P35414; CHO-K1 APJ beta-arrestin complementation, luminescence; inhibition, % at 20 µM; 0.32% of 330,000 active; AID 2521;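 active = inhibition above about 40% at 20 µM, limit read from the data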;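 note: cells challenged with 10 nM apelin-13 agonist together with compound; plate controls were apelin-13 plus DMSO wells for no effect and DMSO wells lacking apelin-13 for full effect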
EBI2 block: antagonists of human EBI2 receptor; P32249; EBI2 beta-arrestin recruitment, luminescence, 7a,25-OHC stimulated; inhibition, % at 5 µM; 0.81% of 360,000 active; AID 651636; in the data active = inhibition above about 38%;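 note: enzyme fragment complementation signal reports receptor beta-arrestin coupling in cells; 0% = agonist plus DMSO wells and 100% = wells without agonist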
Target sequence (P32249 whole entry, looked up, the tested form may be a part): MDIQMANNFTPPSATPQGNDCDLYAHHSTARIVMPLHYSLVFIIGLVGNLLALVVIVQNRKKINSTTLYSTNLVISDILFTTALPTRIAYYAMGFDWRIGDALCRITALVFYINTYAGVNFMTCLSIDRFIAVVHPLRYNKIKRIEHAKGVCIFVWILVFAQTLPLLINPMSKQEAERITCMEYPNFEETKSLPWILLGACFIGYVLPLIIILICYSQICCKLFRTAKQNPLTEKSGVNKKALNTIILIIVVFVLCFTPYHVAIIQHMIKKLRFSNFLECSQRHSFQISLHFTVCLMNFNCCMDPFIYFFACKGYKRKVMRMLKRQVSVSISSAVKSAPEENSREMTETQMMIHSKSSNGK
CXCR6 inh: CXCR6 (human) receptor inhibition. inhibition, % at 20 µM. CHO-K1 PathHunter CXCR6 beta-arrestin, luminescence. 0.36% of 360,000 active. AID 602244. O00574; in the data active = inhibition above about 34%, passing the limit was not always enough;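 note: antagonist mode with CXCL16 agonist at 10 nM final; 0% = 10 nM CXCL16 with DMSO and 100% = unstimulated wells without agonist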
Target sequence (O00574 whole entry, looked up): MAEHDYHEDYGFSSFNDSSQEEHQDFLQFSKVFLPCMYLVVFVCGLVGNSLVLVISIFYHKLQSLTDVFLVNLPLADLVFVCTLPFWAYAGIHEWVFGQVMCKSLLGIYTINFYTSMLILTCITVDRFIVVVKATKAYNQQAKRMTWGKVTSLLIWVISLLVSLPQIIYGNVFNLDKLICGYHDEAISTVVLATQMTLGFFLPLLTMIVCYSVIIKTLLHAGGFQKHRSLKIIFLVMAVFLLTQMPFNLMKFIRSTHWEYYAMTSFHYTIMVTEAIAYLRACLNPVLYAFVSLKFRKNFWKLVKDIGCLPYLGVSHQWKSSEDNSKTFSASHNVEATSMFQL
APJ ag: APJ receptor agonism. P35414. CHO-K1 APJ PathHunter beta-arrestin, luminescence; 0% DMSO wells, 100% apelin. activation, % at 20 µM. 0.11% of 330,000 active. AID 2520;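 active = activation more than six SD over the plate average, tested at 20 µM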;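 note: 0% = DMSO alone and 100% = apelin-13 at 10 nM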
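Test system – PathHunter CHO-K1 APJ (AGTRL-1) beta-arrestin reporter cells · Input – 1000 cells/well · Compound – single test compound dose, 20 µM final, 1% DMSO · Times – compound stimulation 90 min at 25 °C, detection 60 min · Technique – beta-gal luminescence · Read-out basis – APJ–arrestin association signal · Control set – negative DMSO alone, positive Apelin-13 at 10 nM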
CCR6 antag: CCR6 (human) receptor antagonism | CHO-K1 CCR6 PathHunter beta-arrestin, luminescence, CCL20-stimulated | 0.49% of 340,000 active | AID 493098 | inhibition, % at 20 µM;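 active = compounds whose inhibition of the agonist-driven luminescence signal at 20 µM reaches about 50%, limit read from the data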;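 note: cells stimulated with CCL20 at 14 nM final; plate controls were DMSO with CCL20 for no effect and DMSO without agonist for full effect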
APJ antag confirm: confirmation of human APJ apelin receptor antagonists | APJ beta-arrestin recruitment, luminescence, antagonist mode | AID 2766 | shares compounds with APJ antagonist | inhibition, % at 20 µM | 66% of 950 active; in the data active = inhibition above about 50%
An asterisk follows results filed as active; . = no result shown. This is a sample that favours compounds with a hit; in the whole collection about 1.5% have one here.

SMILES | APJ antagonist | EBI2 block | CXCR6 inh | APJ ag | CCR6 antag | APJ antag confirm
CC1(C)OC(=O)C2=C(C[C@@H](C3CCCC3)O[C@H]2c2ccc(Cl)cc2)O1 | . | 4.3 | -4.4 | . | . | .
COc1ccc(-c2c3c(nc4sc(C(=O)Nc5ccccc5)c(N)c24)CCC3)cc1 | 70.7* | 34.3 | 21.1 | -16.5 | 9.7 | 37.5
CC(C)(C)c1cc(CCC(=O)NNC(=S)NC(=O)c2ccccc2)cc(C(C)(C)C)c1O | 51.5* | 33.9 | 57.9* | -9.5 | 57.8* | 134.6*
CC(C)CN1C(=O)CN(S(C)(=O)=O)CC1(C)C(=O)NC(C)C (configuration not stated) | . | -1.7 | . | . | . | .
COc1cccc(N=C2NC(=O)/C(=C/c3cc([N+](=O)[O-])ccc3O)S2)c1 | 41.4* | 16.1 | 25.6 | -8.0 | 34.6 | 52.0*
Cc1ccccc1S(=O)(=O)N(C)C[C@H]1OCc2cn(nn2)CCCC(=O)N([C@H](C)CO)C[C@@H]1C | . | -8.5 | -3.0 | . | . | .
Cc1ccc(C(=O)COC(=O)CNC(=O)c2ccc(Br)o2)cc1[N+](=O)[O-] | 48.3* | 8.9 | 22.0 | -13.7 | 36.3 | 66.3*
COC(=O)C[C@H]1CC[C@H](NC(=O)Nc2ccccc2F)[C@@H](CO)O1 | . | -15.1 | . | . | . | .
O=C(CSc1nc2ccccc2o1)Nc1nncs1 | 52.4* | 3.5 | -8.3 | -5.0 | -1.8 | 23.2
O=C(NNc1ncc(C(F)(F)F)cc1Cl)c1c(Cl)cccc1Cl | 40.0 | 6.0 | 17.5 | -8.5 | 22.2 | 64.6*
COc1ccc(Nc2cc(C)nc3ccccc23)cc1 | -0.4 | -5.7 | -0.9 | -1.6 | -1.3 | .
CN(CC(=O)Nc1ccc(Cl)c(C(F)(F)F)c1)C(=O)C1CCC1 | 8.8 | -13.0 | -5.9 | -8.7 | 25.1 | .
O=C(c1ccc(-c2ccccc2)cc1)c1ccc([N+](=O)[O-])cc1 | -30.2 | . | . | 0.6 | . | .
COc1ccc(Nc2nc(Nc3ccc(OC)cc3)nc(-n3[nH]c(=O)c(C)c3C)n2)cc1 | 58.2* | -10.2 | 15.4 | -6.4 | 34.2 | 32.6
O=C(N/N=C/c1ccc(O)c([N+](=O)[O-])c1)C1CC1(c1ccccc1)c1ccccc1 (configuration not stated) | 40.7* | 8.5 | 27.3 | -4.4 | 33.8 | 16.4
COc1ccc(OCCN2CCN(C(=O)c3ccc(OC)cc3)CC2)cc1 | -14.0 | 43.7 | 9.7 | -1.3 | 6.0 | .
COc1cccc(N=Nc2ccc(O)c3ncccc23)c1 | 66.3* | 12.2 | 90.3* | -14.0 | 60.1* | 96.4*
COc1ccc(NC(=S)N2CCC(C(=O)c3ccc(F)cc3)CC2)cc1 | . | 13.2 | -6.7 | . | 5.1 | .
Cc1ccc(OCC(=O)Nc2ccc3c(c2)OCO3)c(C)c1 | 66.5* | 2.8 | 1.3 | -3.5 | 5.4 | 45.3
CCOC(=O)C1(C)CCCN1C(=O)c1cccc2ccccc12 (configuration not stated) | . | -9.3 | 0.2 | . | . | .
CCCCCCCCN1C(=O)[C@H](CC(=O)N2CCCC2)C[C@@]2(C(=O)OC)CC(C)(C)CC=C12 | . | 11.8 | . | . | . | .
O=C(Nc1cccc(S(=O)(=O)N2CCCCC2)c1)C1CCN(C(=O)c2ccc(Cl)cc2)CC1 | 27.2 | 41.5 | -3.9 | 1.6 | 9.8 | .
O=C(N/N=C\c1ccc([N+](=O)[O-])o1)c1cncc(Br)c1 | 41.7* | 7.0 | -10.6 | 2.9 | 18.2 | 21.7
O=C(Nc1ccc2c(c1)OCO2)c1cc(C2CCCCN2S(=O)(=O)c2ccccc2)on1 (configuration not stated) | . | 2.8 | 12.3 | . | . | .
Cc1ccc(-c2cc3c(nn2)-c2ccccc2C3=O)cc1 | 43.3* | 59.6* | 9.4 | -12.9 | 46.4 | 147.0*
SMILES | APJ antagonist | EBI2 block | CXCR6 inh | APJ ag | CCR6 antag | APJ antag confirm
Oc1ccc(N=Nc2ccc3c(c2)OCCO3)c2cccnc12 | 52.2* | 9.8 | 35.8 | -9.9 | 50.9* | 71.4*
Cc1ccc(S(=O)(=O)Nc2nc3ccccc3nc2Nc2cccc(S(=O)(=O)N3CCCC3)c2)cc1 | 73.7* | -17.6 | 6.7 | -0.6 | 2.4 | 1.0
Cc1nc2c(OCc3cc(Cl)cc(Cl)c3)cccn2c1N(C)C(=O)CCC1CCCC1 | . | 21.6 | 17.7 | . | . | .
Cn1cc(Cc2ccccc2)c(=O)c(Cc2ccccc2)c1 | . | 3.3 | -3.3 | . | 3.4 | .
CCOC(=O)c1nnc2c(Br)c(-c3ccccc3)nn2c1C | 44.0* | 15.1 | 27.8 | -13.0 | 38.4 | 14.6
CC(=O)c1ccc(N2CCN(C(=O)c3ccc4[nH]c(C)c(C)c4c3)CC2)cc1 | 4.7 | 13.7 | -2.0 | 0.2 | 3.9 | .
ON1C(c2ccccc2C(F)(F)F)N(O)[C@H]2CCCC[C@H]21 (some centres not stated) | 40.2* | 0.0 | 19.8 | -7.9 | 29.4 | 38.0
Cc1cccc(NC(=S)N/N=C2/CCCCc3ccccc32)c1 | 47.7* | 27.4 | 5.0 | -6.9 | 31.7 | 93.1*
COc1ccc(NC(=O)CCSc2ccc(C)cc2)cc1 | 13.7 | -14.6 | -0.9 | 1.9 | 0.1 | .
CS(=O)(=O)n1c2ccccc2c(=O)n1-c1ccccc1CCl | . | 1.3 | -5.6 | . | . | .
Cn1c(=O)[nH]c(=O)c2c1nc(N1CCNCC1)n2Cc1cccc2ccccc12 | 40.6* | 12.7 | 45.0* | -12.3 | 54.0* | 92.4*
Cc1ccc(NC(=O)Cn2nnc(C(=O)Nc3ccc(C)c(C)c3)c2N)cc1 | 54.9* | 2.1 | 7.6 | 0.3 | 2.3 | 36.7
Cc1cc(C(=O)N2CCN(C(c3ccccc3)c3ccccc3)CC2)no1 | -2.1 | 7.5 | 0.6 | 2.0 | 4.6 | .
Oc1cccc2ccc(/C=C/c3ccccc3Cl)nc12 | 46.4* | 20.7 | 34.6 | -9.8 | 45.1 | 81.7*
CC(=O)Nc1ccc(CN(C)c2c(C)nc3ccc(C(=O)N(C)Cc4ccco4)cn23)cc1 | . | -1.3 | -1.5 | . | . | .
CC(Sc1nnc(N)s1)C(=O)c1c(N)n(C)c(=O)n(C)c1=O (configuration not stated) | 17.2 | -9.4 | -6.0 | -2.7 | -1.1 | .
Nc1nc(-c2ccc(Cl)cc2)c(N=Nc2ccc(S(=O)(=O)N3CCOCC3)cc2)s1 | 48.8* | 31.9 | 51.4* | -3.9 | 71.3* | 89.0*
S=C(N/N=C/c1ccc(Cl)cc1)N1CCOCC1 | 40.9* | -1.2 | 39.0 | -7.5 | 55.1* | 59.8*
Cc1ccc(C(=O)COC(=O)CNC(=O)Cc2ccccc2)cc1[N+](=O)[O-] | 45.2* | -1.7 | 26.5 | -10.3 | 68.4* | 62.1*
N#C/C(=N\Nc1ccc(S(=O)(=O)N2CCCCCC2)cc1)C(N)=S | 48.2* | 11.8 | 17.2 | -7.4 | 31.5 | 64.4*
Cc1ccc(C(=O)COC(=O)CNS(=O)(=O)c2ccccc2)cc1[N+](=O)[O-] | 48.2* | 8.8 | 18.1 | -16.1 | 80.2* | 86.3*
CC1Nc2ncnc(N3CCN(c4ccccn4)CC3)c2N(Cc2ccccc2)C1=O (configuration not stated) | 64.6* | 44.6* | 68.5* | -20.4 | 79.0* | 109.9*
